# Data taken from ChEMBL document CHEMBL4706487, “Antitumor agents 7. Synthesis, antiproliferative activity and molecular modeling of new l-lysine-conjugated pyridophenoxazinones as potent DNA-binding ligands and topoisomerase IIα inhibitors” (Eur J Med Chem, 2020).
# Tests used:
# HeLa = experiment: Antiproliferative activity against human HeLa cells assessed as cell viability measured after 4 days by MTT assay; type: functional, cell-based; settings: 96 h
# Summary of the method: (§1)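 Solid-tumor cells (own media, 10% FCS) were seeded at 5 × 10⁴ cells/mL, allowed 16 h to adhere, then dosed and read by MTT 4 days later. IC50 was derived by linear regression of growth as % of untreated controls.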
# MT4 = experiment: Antiproliferative activity against human MT-4 cells assessed as cell viability measured after 4 days by MTT assay; type: functional, cell-based; settings: MT4, 96 h
# Summary of the method: as §1, with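 “Leukemia/lymphoma cells (RPMI 1640, 10% FCS) resuspended at 1 × 10⁵ cells/mL with serial drug dilutions and read by MTT after 96 h at 37 °C. Solid-tumor” for “Solid-tumor”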
# Calf thymus DNA [1] = experiment: Binding affinity to calf thymus DNA assessed as hypochromism by UV-vis spectroscopy; settings: Bos taurus
# Calf thymus DNA [2] = experiment: Binding affinity to calf thymus DNA assessed as red shift by UV-vis spectroscopy; type: nucleic-acid assay; design: unit not given here; settings: Bos taurus
# Summary of the method: (§2)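 ctDNA held at 0.2 mM in phosphate buffer pH 7 and titrated with drug from […]. UV-vis spectra recorded in a 1 cm quartz cuvette. Binding constant was taken by the mole-ratio method from optical density changes at 260 nm, using a double reciprocal plot.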
# HT-29 = experiment: Antiproliferative activity against human HT-29 cells assessed as cell viability measured after 4 days by MTT assay; type: functional, cell-based; settings: HT-29, 96 h
# Summary of the method: as §1, with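 “Leukemia/lymphoma cells (RPMI 1640, 10% FCS) resuspended at 1 × 10⁵ cells/mL with serial drug dilutions and read by MTT after 96 h at 37 °C. Solid-tumor” for “Solid-tumor”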
# G-361 = experiment: Antiproliferative activity against human G-361 cells assessed as cell viability measured after 4 days by MTT assay; type: functional, cell-based; settings: G-361, 96 h
# Summary of the method: as §1, with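 “Leukemia/lymphoma cells (RPMI 1640, 10% FCS) resuspended at 1 × 10⁵ cells/mL with serial drug dilutions and read by MTT after 96 h at 37 °C. Solid-tumor” for “Solid-tumor”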
# SK-MEL-28 = experiment: Antiproliferative activity against human SKMEL-28 cells assessed as cell viability measured after 4 days by MTT assay; type: functional, cell-based; settings: SK-MEL-28, 96 h
# Summary of the method: as §1, with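 “Leukemia/lymphoma cells (RPMI 1640, 10% FCS) resuspended at 1 × 10⁵ cells/mL with serial drug dilutions and read by MTT after 96 h at 37 °C. Solid-tumor” for “Solid-tumor”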
# CCRF-CEM = experiment: Antiproliferative activity against human CCRF-CEM cells assessed as cell viability measured after 4 days by MTT assay; type: functional, cell-based; settings: 96 h
# Summary of the method: as §1, with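 “Leukemia/lymphoma cells (RPMI 1640, 10% FCS) resuspended at 1 × 10⁵ cells/mL with serial drug dilutions and read by MTT after 96 h at 37 °C. Solid-tumor” for “Solid-tumor”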
# Calf thymus DNA [3] = experiment: Binding affinity to calf thymus DNA assessed as lamda max by UV-vis spectroscopy; type: nucleic-acid assay; settings: Bos taurus; summary of the method: as §2
# MCF7 = experiment: Antiproliferative activity against human MCF7 cells assessed as cell viability measured after 4 days by MTT assay; type: functional, cell-based; settings: MCF7, 96 h
# Summary of the method: as §1, with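 “Leukemia/lymphoma cells (RPMI 1640, 10% FCS) resuspended at 1 × 10⁵ cells/mL with serial drug dilutions and read by MTT after 96 h at 37 °C. Solid-tumor” for “Solid-tumor”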
# ACHN = experiment: Antiproliferative activity against human ACHN cells assessed as cell viability measured after 4 days by MTT assay; type: functional, cell-based; settings: 96 h
# Summary of the method: as §1, with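 “Leukemia/lymphoma cells (RPMI 1640, 10% FCS) resuspended at 1 × 10⁵ cells/mL with serial drug dilutions and read by MTT after 96 h at 37 °C. Solid-tumor” for “Solid-tumor”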
# CCRF-SB = experiment: Antiproliferative activity against human CCRF-SB cells assessed as cell viability measured after 4 days by MTT assay; type: functional, cell-based; settings: 96 h
# Summary of the method: as §1, with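 “Leukemia/lymphoma cells (RPMI 1640, 10% FCS) resuspended at 1 × 10⁵ cells/mL with serial drug dilutions and read by MTT after 96 h at 37 °C. Solid-tumor” for “Solid-tumor”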
# Calf thymus DNA [4] = experiment: Binding affinity to calf thymus DNA assessed as isosbestic point by UV-vis spectroscopy; type: nucleic-acid assay; settings: Bos taurus; summary of the method: as §2
SMILES,IC50 (HeLa) [nM],IC50 (MT4) [nM],Activity (Calf thymus DNA [1]) [%],Activity (Calf thymus DNA [2]),IC50 (HT-29) [nM],IC50 (G-361) [nM],IC50 (SK-MEL-28) [nM],IC50 (CCRF-CEM) [nM],Activity (Calf thymus DNA [3]),IC50 (MCF7) [nM],IC50 (ACHN) [nM],IC50 (CCRF-SB) [nM],Activity (Calf thymus DNA [4]) [nm]
N[C@@H](CCCCNC(=O)c1ccc2oc3cc(=O)c4cccnc4c-3nc2c1)C(=O)O,150,150,17,446,120,30,100,150,441,120,100,100,275
COc1cccc2c1C(=O)c1c(O)c3c(c(O)c1C2=O)C[C@@](O)(C(=O)CO)C[C@@H]3O[C@H]1C[C@H](N)[C@H](O)[C@H](C)O1 [DOXORUBICIN],–,–,–,–,–,–,–,20,–,–,–,–,–
NCCCC[C@H](NC(=O)c1ccc2oc3cc(=O)c4cccnc4c-3nc2c1)C(=O)O,100,200,19,447,200,50,210,160,445,100,80,160,280
